{
  "source": "ChEMBL document CHEMBL3098016",
  "about": "“Biphenyl derivatives incorporating urea unit as novel VEGFR-2 inhibitors: design, synthesis and biological evaluation” (Bioorg Med Chem, 2014)",
  "key": {"[1]": {"molecular_target": "Vascular endothelial growth factor receptor 2 (Homo sapiens, UniProt P35968)", "sequence (P35968 whole entry)": "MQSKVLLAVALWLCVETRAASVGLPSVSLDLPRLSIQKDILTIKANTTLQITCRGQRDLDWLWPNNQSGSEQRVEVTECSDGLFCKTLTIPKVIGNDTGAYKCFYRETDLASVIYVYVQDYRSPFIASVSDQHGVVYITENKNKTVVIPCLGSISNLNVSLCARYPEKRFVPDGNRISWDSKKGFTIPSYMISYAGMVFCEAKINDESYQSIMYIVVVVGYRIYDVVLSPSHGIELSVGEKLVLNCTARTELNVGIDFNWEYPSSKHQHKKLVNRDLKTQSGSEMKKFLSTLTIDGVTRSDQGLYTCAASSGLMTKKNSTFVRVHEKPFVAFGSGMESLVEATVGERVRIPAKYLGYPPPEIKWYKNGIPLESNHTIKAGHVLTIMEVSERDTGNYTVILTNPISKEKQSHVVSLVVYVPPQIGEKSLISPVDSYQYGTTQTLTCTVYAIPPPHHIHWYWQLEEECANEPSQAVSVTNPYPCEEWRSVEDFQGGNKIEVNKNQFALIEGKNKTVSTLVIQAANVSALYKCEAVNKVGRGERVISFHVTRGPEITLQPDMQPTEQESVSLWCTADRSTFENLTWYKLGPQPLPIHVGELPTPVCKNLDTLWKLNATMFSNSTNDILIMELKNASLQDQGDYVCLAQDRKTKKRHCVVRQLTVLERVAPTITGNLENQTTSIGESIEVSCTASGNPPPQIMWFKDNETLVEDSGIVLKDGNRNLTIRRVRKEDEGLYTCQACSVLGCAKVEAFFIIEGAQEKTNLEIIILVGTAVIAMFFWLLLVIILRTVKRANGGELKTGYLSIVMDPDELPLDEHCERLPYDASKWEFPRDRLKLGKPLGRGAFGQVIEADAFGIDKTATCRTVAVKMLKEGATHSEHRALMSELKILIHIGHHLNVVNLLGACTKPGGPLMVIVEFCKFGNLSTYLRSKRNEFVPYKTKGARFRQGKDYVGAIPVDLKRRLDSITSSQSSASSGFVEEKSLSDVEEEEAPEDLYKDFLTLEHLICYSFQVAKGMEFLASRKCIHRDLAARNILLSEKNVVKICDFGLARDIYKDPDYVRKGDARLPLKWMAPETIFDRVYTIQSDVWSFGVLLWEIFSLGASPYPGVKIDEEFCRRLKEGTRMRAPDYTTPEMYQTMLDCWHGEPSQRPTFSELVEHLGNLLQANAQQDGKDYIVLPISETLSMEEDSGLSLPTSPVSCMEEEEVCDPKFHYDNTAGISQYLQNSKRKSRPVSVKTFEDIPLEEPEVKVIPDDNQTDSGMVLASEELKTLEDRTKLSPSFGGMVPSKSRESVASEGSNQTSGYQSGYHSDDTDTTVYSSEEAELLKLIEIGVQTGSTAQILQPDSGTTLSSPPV", "assay": "Inhibition of VEGFR2 (unknown origin) after 30 mins by HTRF assay"}, "[2]": {"assay": "Antiproliferative activity against human SH-SY5Y cells after 48 hrs by MTT assay"}, "LoVo": {"tested_on": "LoVo", "assay": "Antiproliferative activity against human LoVo cells after 48 hrs by MTT assay"}, "K562": {"tested_on": "K562", "assay": "Antiproliferative activity against human K562 cells after 48 hrs by MTT assay", "conditions": "K562, 48 h"}, "[3]": {"assay": "Antiproliferative activity against human SGC7901 cells after 48 hrs by MTT assay", "conditions": "SGC-7901, 48 h"}, "MDA-MB-231": {"tested_on": "MDA-MB-231", "assay": "Antiproliferative activity against human MDA-MB-231 cells after 48 hrs by MTT assay", "assay_type": "functional, cell-based", "conditions": "MDA-MB-231, 48 h", "outline": "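Cells in exponential growth plated at 1 × 10⁴ cells/well and incubated 24 h at 37 °C. Compounds were then added at various concentrations for 48 h. MTT (5 mg/mL) was added, followed by 4 h at 37 °C. Supernatant was removed and formazan dissolved in DMSO, with absorbance read at 490 nm. IC50 in µM.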"}},
  "data": [
    {"smiles": "COc1cc(-c2cc(NC(=O)Nc3ccc(OCCN(C)C)cc3)cc(OC)c2OC)ccc1C(C)=O", "values": [
      {"measurement": "IC50", "setting": "[1]", "value": "> 0.3", "unit": "µM"}
    ]},
    {"smiles": "CCN(CC)CCOc1ccc(NC(=O)Nc2cc(OC)c(OC)c(-c3ccc(C(C)=O)c(OC)c3)c2)cc1", "values": [
      {"measurement": "IC50", "setting": "[1]", "value": "> 0.3", "unit": "µM"}
    ]},
    {"smiles": "COc1cc(-c2cc(NC(=O)Nc3ccc(OCCN4CCOCC4)cc3)cc(OC)c2OC)ccc1C(C)=O", "values": [
      {"measurement": "IC50", "setting": "[1]", "value": "> 0.3", "unit": "µM"}
    ]},
    {"smiles": "COc1cc(-c2cc(NC(=O)Nc3ccc(OCCCN4CCOCC4)cc3)cc(OC)c2OC)ccc1C(C)=O", "values": [
      {"measurement": "IC50", "setting": "[2]", "value": 10.4, "unit": "µM"},
      {"measurement": "IC50", "setting": "LoVo", "value": 11.1, "unit": "µM"},
      {"measurement": "IC50", "setting": "K562", "value": 2.23, "unit": "µM"},
      {"measurement": "IC50", "setting": "[3]", "value": 80.9, "unit": "µM"}
    ]},
    {"smiles": "COc1cc(-c2cc(NC(=O)Nc3ccc(OCCN(C)C)cc3C)cc(OC)c2OC)ccc1C(C)=O", "values": [
      {"measurement": "IC50", "setting": "[1]", "value": "> 0.3", "unit": "µM"}
    ]},
    {"smiles": "COc1cc(-c2cc(NC(=O)Nc3cc(OCCN4CCCCC4)ccc3C)cc(OC)c2OC)ccc1C(C)=O", "values": [
      {"measurement": "IC50", "setting": "[1]", "value": "> 0.3", "unit": "µM"}
    ]},
    {"smiles": "CCN(CC)CCOc1ccc(NC(=O)Nc2cc(OC)c(OC)c(-c3ccc(/C(C)=N/O)c(OC)c3)c2)c(C)c1", "values": [
      {"measurement": "IC50", "setting": "[1]", "value": "> 0.3", "unit": "µM"}
    ]},
    {"smiles": "CNC(=O)c1cc(Oc2ccc(NC(=O)Nc3ccc(Cl)c(C(F)(F)F)c3)cc2)ccn1", "note": "[SORAFENIB]", "values": [
      {"measurement": "IC50", "setting": "[2]", "value": 5.73, "unit": "µM"},
      {"measurement": "IC50", "setting": "LoVo", "value": 6.56, "unit": "µM"},
      {"measurement": "IC50", "setting": "K562", "value": 0.86, "unit": "µM"},
      {"measurement": "IC50", "setting": "MDA-MB-231", "value": 35, "unit": "µM"},
      {"measurement": "IC50", "setting": "[3]", "value": 101, "unit": "µM"}
    ]}
  ]
}
